Measured values as given in PubChem BioAssay.
Records with an inconclusive call do not appear.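 The calls were made as follows, unless noted: active = RAM network inhibition above 8.4% in each of two replicates, 3 SD over the compound average; inconclusive = above 8.4% inhibition in only one replicate; inactive = 8.4% inhibition or less in each replicate.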

Columns and labels:
[1] = S. cerevisiae growth inhibition in permissive medium (OD615), pilot counter-assay for S. cerevisiae lifespan shortening project, permissive growth control (AID 705;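 active = growth inhibition above 25% in both replicates, a cutoff set 3 SD above the mean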); settings: OD615, 24 h, at 10 µM, hits give high values
In short: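 System: engineered DeaD yeast; Medium: permissive raffinose/galactose medium; Compound dosing: 10 µM single dose, 0.25% DMSO; Incubation: 4 h cell pre-growth, 24 h exposure at 30 °C; Technique: OD at 615 nm; Evaluation: growth inhibition from lowered OD615 after 24 h.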

[2] = S. cerevisiae growth inhibition in restrictive medium, OD615, pilot screen, restrictive growth control, yeast lifespan reduction project (AID 706;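 active = growth inhibition above a set limit, 3 SD over mean compound inhibition, in both replicates, cut at about 43% in these data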;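 also: modified DeaD lifespan yeast strain shifted to restrictive glucose medium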); settings: OD615, 48 h, at 10 µM, hits give high values
In short: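 Material: modified S. cerevisiae; buffer or medium: CSMM-D glucose medium; doses: one concentration, 10 µM final, 0.25% DMSO; incubation: 48 h compound exposure at 30 °C; detection: optical density at 615 nm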

[3] = doxorubicin toxicity protection in MRP-1 cells – H69AR cells, CellTiter-Glo, duplicate, MRP-1 activator project, pilot screen (AID 807;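 active = viability increase at or above a cutoff of the median across tested compounds plus 3 SD, cut at about 8.5% in these data, passing the limit was not always enough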;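 also: compound pretreatment 18-22 h then 72 h combined with doxorubicin; 0% = doxorubicin alone and 100% = vehicle without doxorubicin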); settings: H69AR viability with doxorubicin, CellTiter-Glo luminescence; at 10 µM; hits give high values
[4] = viability of HCT116 without oncogenic beta-catenin – human colon tumor cells, pilot screen (AID 823;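 active = cell viability at or below a set limit in both duplicate runs, the limit being the all-compound median minus 4 SD, cut at about 23% in these data, passing the limit was not always enough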;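 also: 0% = wells killed by 20 µM Hyamine and 100% = untreated DMSO cell wells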); settings: HCT116 beta-catenin knockout viability, CellTiter-Glo, 60 h; at 10 µM; hits give low values
[5] = viability of PTEN-null HCT116 cells – cell-based, HCT116 clonal line, CellTiter-Glo, pilot screen (AID 824;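 active = viability at or below 27.92% in each of two runs, the all-compound median minus 4 SD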;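 also: 0% = 20 µM Hyamine control and 100% = vehicle cell control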); settings: HCT116 PTEN-deleted viability, 60 h, at 10 µM, hits give low values
[6] = RAM pathway blockade in budding yeast – dse1pr::URA3 reporter, 5-FOA selection, pilot screen (AID 869;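 active = inhibition over a set limit, the all-compound mean plus 3 SD, in both replicate runs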;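 also: 0% = DMSO wells with no growth and 100% = 10 µM 1-NA-PP1 with full growth; RAM network block rescues cells from 5-FOA so hits raise OD615 growth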); settings: S. cerevisiae dse1pr::URA3 5-FOA growth, OD615, 2 d; at 10 µM; hits give high values; strain carries analog-sensitive mutant Cbk1 kinase
[7] = RAM signaling pathway blockade in yeast – S. cerevisiae, Pdr1DBD-CYC8 efflux-inhibited sensitized strain, primary screen (AID 1298);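 also: 0% = DMSO untreated cells without growth and 100% = 10 µM 1-NA-PP1 full growth; higher means more yeast growth rescued from 5-FOA killing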; settings: S. cerevisiae cbk1-as DSE1-URA3 strain, 5-FOA growth OD615, 2 d; at 50 µM; hits give high values

O=C1C(O)CC2c3ccccc3CC3(CCCC3)N12 (configuration not stated)
inactive: growth inhibition [1] -14.1% | growth inhibition [2] -11.3% | viability increase [3] -0.65% | viability [4] 99.4% | viability [5] 90.4% | inhibition [6] 0.65% | RAM network inhibition [7] 8.18%

Cc1cccc(N2CCN(C(=O)C3CCN(S(=O)(=O)c4cccc5cccnc45)CC3)CC2C)c1 (configuration not stated)
inactive: growth inhibition [1] -1.53% | growth inhibition [2] -4.12% | viability increase [3] -1.38% | viability [4] 69.9% | viability [5] 67.1% | inhibition [6] 2.65% | RAM network inhibition [7] 1.04%

O=C(COC(=O)c1ccc(S(=O)(=O)N2CCOCC2)cc1)NC1CCCCCC1
inactive: growth inhibition [1] -5.28% | growth inhibition [2] -3.04% | viability increase [3] 0.74% | viability [4] 101% | viability [5] 105% | inhibition [6] 1.42% | RAM network inhibition [7] 3.1%

CCOC1CCCCC1NS(=O)(=O)c1ccc(Cl)cc1 (configuration not stated)
inactive: growth inhibition [1] -3.5% | growth inhibition [2] 1.71% | viability increase [3] -3.23% | viability [4] 99.3% | viability [5] 91.7% | inhibition [6] 1.5% | RAM network inhibition [7] 2.71%

CCOC1OC2C(CO)OC(n3cnc4c(N)ncnc43)C2O1 (configuration not stated)
inactive: growth inhibition [1] 6.12% | growth inhibition [2] 10.6% | viability increase [3] 0.13% | viability [4] 95.1% | viability [5] 96.6% | inhibition [6] 1.5% | RAM network inhibition [7] 1.28%

COC(=O)c1ccc(NC(=O)c2cccc(OC)c2)cc1
inactive: growth inhibition [1] -1.57% | growth inhibition [2] 7.93% | viability increase [3] 1.59% | viability [4] 69.9% | viability [5] 80.7% | inhibition [6] 0.875% | RAM network inhibition [7] 8.05%

Clc1ccc(C2CC(c3cccs3)n3ncnc3N2)cc1Cl (configuration not stated)
inactive: growth inhibition [1] -2.88% | growth inhibition [2] 29.1% | viability increase [3] -5.77% | viability [4] 80.2% | viability [5] 72.9% | inhibition [6] 0.94% | RAM network inhibition [7] -1.53%

Cc1cc(O)c(C=Nc2cccc(Cl)c2)c(=O)o1
inactive: growth inhibition [1] 4.66% | growth inhibition [2] 4.37% | viability increase [3] -3.17% | viability [4] 102% | viability [5] 94.1% | inhibition [6] 3.11% | RAM network inhibition [7] -0.93%

O=C1C2ON(c3ccccc3)C(c3ccncc3)C2C(=O)N1c1ccc(N2CCOCC2)cc1 (configuration not stated)
inactive: growth inhibition [1] -13.7% | growth inhibition [2] 0.35% | viability increase [3] -0.72% | viability [4] 104% | viability [5] 103% | inhibition [6] 2.51% | RAM network inhibition [7] 0.47%

O=C(Nc1nnc(-c2ccc3c(c2)CCCC3)o1)C1CCCCC1
inactive: growth inhibition [1] -16.5% | growth inhibition [2] -4.87% | viability increase [3] -2.6% | viability [4] 64.5% | viability [5] 62% | inhibition [6] 3.24% | RAM network inhibition [7] 4.48%

COc1cc(C(=O)Nc2nnc(C)s2)cc(OC)c1OC
inactive: growth inhibition [1] -12.2% | growth inhibition [2] -5.23% | viability increase [3] -2% | viability [4] 95.2% | viability [5] 82.3% | inhibition [6] 2.54% | RAM network inhibition [7] 2.16%

O=P(O)(CCc1ccncc1)CN1CCCCC1
inactive: growth inhibition [1] -9.59% | growth inhibition [2] -7.67% | viability increase [3] 2.46% | viability [4] 97.3% | viability [5] 101% | inhibition [6] 1.82% | RAM network inhibition [7] -0.01%

CCN1CCN(C(=O)C2CCN(Cc3nc(-c4cccc(Cl)c4)oc3C)CC2)CC1
inactive: growth inhibition [1] -1.82% | growth inhibition [2] -14.3% | viability increase [3] -4.04% | viability [4] 69% | viability [5] 72.4% | inhibition [6] 0.9% | RAM network inhibition [7] 1.16%

CCNC(=O)CN(c1ccc(CC)cc1)S(C)(=O)=O
inactive: growth inhibition [1] -5% | growth inhibition [2] -18% | viability increase [3] -0.8% | viability [4] 97.9% | viability [5] 106% | inhibition [6] 0.76% | RAM network inhibition [7] 1.88%

COc1cccc(NC(=O)CSc2nnc(Cn3c(=O)sc4ccccc43)n2C)c1
inactive: growth inhibition [1] 1.18% | growth inhibition [2] 18.9% | viability increase [3] -2.91% | viability [4] 102% | viability [5] 104% | inhibition [6] 2.37% | RAM network inhibition [7] 4.95%

CCOC(=O)CSc1nnc(Cc2cc(=O)[nH]c(=O)[nH]2)n1-c1ccc(Cl)cc1
inactive: growth inhibition [1] -16.1% | growth inhibition [2] -1.39% | viability increase [3] 1.33% | viability [4] 101% | viability [5] 100% | inhibition [6] 2.48% | RAM network inhibition [7] 4.03%
